Experiments:
[1] = target: T1, Tyrosine-protein phosphatase non-receptor type 1 (Homo sapiens, UniProt P18031); assay: Concentration required for 50% Inhibition of activity against Protein Tyrosine Phosphatases 1B
T1 sequence (P18031 whole entry): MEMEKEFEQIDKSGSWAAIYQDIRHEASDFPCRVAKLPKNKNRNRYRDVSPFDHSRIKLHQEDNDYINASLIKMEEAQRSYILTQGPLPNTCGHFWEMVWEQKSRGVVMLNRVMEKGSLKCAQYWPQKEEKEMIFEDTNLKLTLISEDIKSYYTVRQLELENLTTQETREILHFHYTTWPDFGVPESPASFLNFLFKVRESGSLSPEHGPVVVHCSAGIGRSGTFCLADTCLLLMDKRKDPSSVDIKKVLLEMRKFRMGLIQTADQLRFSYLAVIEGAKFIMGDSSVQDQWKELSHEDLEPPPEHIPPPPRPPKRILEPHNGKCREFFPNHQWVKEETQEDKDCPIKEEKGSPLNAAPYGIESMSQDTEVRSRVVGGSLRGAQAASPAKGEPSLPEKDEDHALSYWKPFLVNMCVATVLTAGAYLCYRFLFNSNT

[2] = target: Receptor-type tyrosine-protein phosphatase F (Homo sapiens, UniProt P10586); assay: Concentration required for 50% Inhibition of activity against Protein-tyrosine phosphatase Lar
Method in brief: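 Yersinia PTPase and LAR, commercial enzymes. p-NPP at 2.5 mM; 1 mM EDTA, 100 mM NaCl, 100 mM acetate pH 5.5, 10% DMSO, 25 °C. Initial rates taken from hydrolysis followed at 420 nm, 10–120 s after mixing. IC50 obtained by Dixon analysis.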

Sequence of Receptor-type tyrosine-protein phosphatase F (P10586 whole entry): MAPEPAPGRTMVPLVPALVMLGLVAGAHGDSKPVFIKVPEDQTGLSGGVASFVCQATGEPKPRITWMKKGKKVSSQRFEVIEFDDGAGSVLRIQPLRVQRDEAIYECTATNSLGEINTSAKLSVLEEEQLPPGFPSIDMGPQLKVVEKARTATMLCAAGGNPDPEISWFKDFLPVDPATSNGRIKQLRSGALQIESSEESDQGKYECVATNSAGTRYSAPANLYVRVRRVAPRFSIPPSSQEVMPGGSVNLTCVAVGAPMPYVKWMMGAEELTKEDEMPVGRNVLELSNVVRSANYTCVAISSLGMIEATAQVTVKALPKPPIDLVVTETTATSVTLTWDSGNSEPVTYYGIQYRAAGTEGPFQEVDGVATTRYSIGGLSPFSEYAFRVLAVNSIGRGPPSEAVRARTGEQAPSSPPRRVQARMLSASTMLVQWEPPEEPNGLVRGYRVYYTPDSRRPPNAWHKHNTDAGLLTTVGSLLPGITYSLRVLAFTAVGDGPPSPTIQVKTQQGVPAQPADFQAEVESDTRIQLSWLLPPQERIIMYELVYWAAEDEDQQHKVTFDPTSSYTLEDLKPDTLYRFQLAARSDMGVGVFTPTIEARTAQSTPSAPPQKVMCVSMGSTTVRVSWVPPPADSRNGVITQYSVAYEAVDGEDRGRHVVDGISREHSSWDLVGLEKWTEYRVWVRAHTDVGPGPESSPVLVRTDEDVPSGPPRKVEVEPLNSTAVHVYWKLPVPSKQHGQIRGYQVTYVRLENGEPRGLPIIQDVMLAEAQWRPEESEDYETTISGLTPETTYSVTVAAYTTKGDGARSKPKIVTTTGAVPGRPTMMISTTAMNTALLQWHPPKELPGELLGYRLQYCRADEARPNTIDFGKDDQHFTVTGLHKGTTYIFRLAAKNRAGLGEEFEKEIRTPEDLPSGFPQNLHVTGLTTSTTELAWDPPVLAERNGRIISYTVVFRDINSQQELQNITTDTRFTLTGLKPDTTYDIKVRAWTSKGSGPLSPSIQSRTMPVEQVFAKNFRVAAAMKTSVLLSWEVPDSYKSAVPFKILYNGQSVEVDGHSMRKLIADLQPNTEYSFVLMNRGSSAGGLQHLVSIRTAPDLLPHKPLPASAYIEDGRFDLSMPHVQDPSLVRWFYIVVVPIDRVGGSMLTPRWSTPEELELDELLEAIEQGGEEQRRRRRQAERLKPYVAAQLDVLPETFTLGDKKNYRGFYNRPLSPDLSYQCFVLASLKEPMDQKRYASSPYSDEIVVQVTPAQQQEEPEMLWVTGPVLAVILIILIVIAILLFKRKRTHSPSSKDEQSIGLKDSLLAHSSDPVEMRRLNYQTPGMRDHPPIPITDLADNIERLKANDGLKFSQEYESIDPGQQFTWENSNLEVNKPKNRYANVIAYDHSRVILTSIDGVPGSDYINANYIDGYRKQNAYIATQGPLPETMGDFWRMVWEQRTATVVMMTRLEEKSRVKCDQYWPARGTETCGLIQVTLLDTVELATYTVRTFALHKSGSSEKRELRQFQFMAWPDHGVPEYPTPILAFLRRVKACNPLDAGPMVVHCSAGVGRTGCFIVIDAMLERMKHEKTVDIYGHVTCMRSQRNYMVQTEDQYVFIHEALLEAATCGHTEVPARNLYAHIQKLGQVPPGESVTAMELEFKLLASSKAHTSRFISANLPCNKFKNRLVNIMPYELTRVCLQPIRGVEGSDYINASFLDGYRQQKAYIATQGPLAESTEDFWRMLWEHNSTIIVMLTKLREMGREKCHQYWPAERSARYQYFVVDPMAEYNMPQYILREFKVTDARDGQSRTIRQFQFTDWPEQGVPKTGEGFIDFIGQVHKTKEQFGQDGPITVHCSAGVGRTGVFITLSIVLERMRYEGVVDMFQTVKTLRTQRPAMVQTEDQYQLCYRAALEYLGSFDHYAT

| Structure (SMILES) | IC50 [1] [µM] | IC50 [2] [µM] |
| --- | --- | --- |
| O=C(O)C(=O)c1ccc(OCc2ccc(COc3ccc(C(=O)C(=O)O)cc3)cc2)cc1 | 2.7 | 250 |
| O=C(O)C(=O)c1ccc(OCc2ccccc2COc2ccc(C(=O)C(=O)O)cc2)cc1 | 19 | 120 |
| O=C(O)C(=O)c1ccc(O)cc1 |  | 2300 |

The remaining lines, values ahead:

| IC50 [1] [µM] | IC50 [2] [µM] | Structure (SMILES) |
| --- | --- | --- |
| 53 | 120 | O=C(O)C(=O)c1ccc(OCc2cccc(COc3ccc(C(=O)C(=O)O)cc3)c2)cc1 |
| 13 | 41 | O=C(O)C(=O)c1ccc(OCc2cc(COc3ccc(C(=O)C(=O)O)cc3)cc(COc3ccc(C(=O)C(=O)O)cc3)c2)cc1 |
